Data: ChEMBL document CHEMBL4024803, “New Steroidal 4-Aminoquinolines Antagonize Botulinum Neurotoxin Serotype A in Mouse Embryonic Stem Cell Derived Motor Neurons in Postintoxication Model” (J Med Chem, 2018)
pIC50: −log10 of the molar value.

Legend:
[1] = biological target: Botulinum neurotoxin type A (Clostridium botulinum) (UniProt P0DPI0); experiment: Inhibition of Clostridium botulinum BoNT/A light chain at 20 uM using P39 as substrate preincubated for 10 mins followed by substrate addition measured after 10 mins by HPLC method relative to control
Summary of the method: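 Purified BoNT/A light chain (20 nM) with 0.2 mg/mL BSA in 50 mM HEPES pH 7.4, preincubated with compound for 10 min at room temperature. Cleavage fragments were separated by reversed-phase HPLC (214/280 nm). Percent inhibition was taken from fragment peak areas with vs without compound. Mean of three experiments.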

[2] = biological target: Botulinum neurotoxin type A (Clostridium botulinum) (UniProt P0DPI0); experiment: Inhibition of Clostridium botulinum BoNT/A holotoxin-mediated SNAP-25 cleavage in mouse HBG3 cell-derived motor neurons assessed as full length of SNAP-25 at 10 uM preincubated for 30 mins followed by intoxication measured after 4 hrs by Western blot method relative to control; parameters: scale not given: the % may be the effect or the level left
[3] = biological target: Botulinum neurotoxin type A (Clostridium botulinum, UniProt P0DPI0); experiment: (§1) Inhibition of Clostridium botulinum BoNT/A light chain using P39 as substrate preincubated for 10 mins followed by substrate addition measured after 10 mins by HPLC method
[4] = biological target: Botulinum neurotoxin type A (Clostridium botulinum) (UniProt P0DPI0); experiment: as §1
[5] = biological target: Botulinum neurotoxin type A (Clostridium botulinum) (UniProt P0DPI0); experiment: Inhibition of Clostridium botulinum BoNT/A holotoxin-mediated SNAP-25 cleavage in mouse HBG3 cell-derived motor neurons preincubated for 30 mins followed by intoxication measured after 4 hrs by Western blot method
[6] = Distribution co-efficient, log D of the compound at pH 10 by reversed-phase thin-layer chromatographic method; format: physicochemical; conditions: buffer
Summary of the method: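 Reversed-phase thin-layer chromatography at pH 10, mobile phase acetone/NH3/H2O (85/5/10).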

[7] = biological target: Botulinum neurotoxin type A (Clostridium botulinum) (UniProt P0DPI0); experiment: Inhibition of Clostridium botulinum BoNT/A holotoxin-mediated SNAP-25 cleavage in mouse HBG3 cell-derived motor neurons assessed as full length of SNAP-25 at 20 uM preincubated for 30 mins followed by intoxication measured after 4 hrs by Western blot method relative to control; parameters: scale not given: the % may be the effect or the level left
[8] = Distribution co-efficient, log D of the compound at pH 1 by reversed-phase thin-layer chromatographic method; format: physicochemical; conditions: buffer
Summary of the method: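 Reversed-phase thin-layer chromatography at pH 1, mobile phase MeOH/HCl (70/30).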

[9] = biological target: Botulinum neurotoxin type A (Clostridium botulinum) (UniProt P0DPI0); experiment: Inhibition of Clostridium botulinum BoNT/A holotoxin-mediated SNAP-25 cleavage in mouse HBG3 cell-derived motor neurons assessed as full length of SNAP-25 at 20 uM treated at 60 mins post intoxication by Western blot method relative to control; parameters: scale not given: the % may be the effect or the level left
[10] = biological target: Botulinum neurotoxin type A (Clostridium botulinum) (UniProt P0DPI0); experiment: Inhibition of Clostridium botulinum BoNT/A holotoxin-mediated SNAP-25 cleavage in mouse HBG3 cell-derived motor neurons assessed as full length of SNAP-25 at 20 uM treated at 30 mins post intoxication by Western blot method relative to control; parameters: scale not given: the % may be the effect or the level left

Compound | inhibition [1] [%] | Activity [2] [%] | pIC50 [3] | inhibition [4] | inhibition [5] | chromatographic logD [6] | Activity [7] [%] | chromatographic logD [8] | Activity [9] [%] | Activity [10] [%]
N#Cc1ccc2c(-c3ccc(CNCCCCCCNc4ccnc5ccccc45)cc3)csc2c1 | 8 | – | – | – | – | – | – | – | – | –
N#Cc1ccc2scc(-c3ccc(CNCCCCNc4ccnc5ccccc45)cc3)c2c1 | 84 | 21 | 5.34 | Dose-dependent effect | Dose-dependent effect | 3.67 | 26 | – | – | –
CN(CCCNc1ccnc2ccccc12)CC12CC3CC(CC(C3)C1)C2 | 30 | 30 | – | – | Dose-dependent effect | – | 31 | – | – | –
CC(=O)O[C@H]1C[C@H]2[C@@H]([C@H](OC(C)=O)C[C@@H]3C[C@H](N)CC[C@@]32C)[C@@H]2CC[C@H]([C@H](C)CCCN(C)CCCC(C)Nc3ccnc4ccccc34)[C@@]12C (mixture of isomers) | 85 | 20 | 6.15 | Dose-dependent effect | Dose-dependent effect | – | 41 | 2.38 | – | –
CC(=O)O[C@H]1C[C@H]2[C@@H]([C@H](OC(C)=O)C[C@@H]3C[C@H](N)CC[C@@]32C)[C@@H]2CC[C@H]([C@H](C)CCCNC(C)CCCNc3ccnc4ccccc34)[C@@]12C (mixture of isomers) | 75 | 86 | 5.52 | Dose-dependent effect | Dose-dependent effect | – | 87 | 2.21 | 22 | 50
N#Cc1ccc(-c2ccc(-c3ccc(CNCCCCNc4ccnc5ccccc45)cc3)s2)cc1 | 67 | 18 | 5.03 | Dose-dependent effect | Dose-dependent effect | – | 39 | 2.93 | – | –
N#Cc1ccc2c(-c3ccc(CNCCCCNc4ccnc5ccccc45)cc3)csc2c1 | 23 | – | – | – | – | – | – | – | – | –
CC(CCNCCC12CC3CC(CC(C3)C1)C2)Nc1ccnc2cc(Cl)ccc12 (stereo unspecified) | 64 | – | – | – | – | – | – | – | – | –
N#Cc1ccc(-c2ccc(-c3ccc(CNCCNc4ccnc5cc(Cl)ccc45)cc3)s2)cc1 | 36 | – | – | – | – | – | – | – | – | –
N#Cc1ccc(-c2ccc(-c3ccc(CNCCCCCCCCNc4ccnc5cc(Cl)ccc45)cc3)s2)cc1 | 14 | – | – | – | – | – | – | – | – | –
CN(CCCCCCNc1ccnc2ccccc12)Cc1ccc(-c2ccc(-c3ccc(C#N)cc3)s2)cc1 | 55 | – | – | – | – | – | – | – | – | –
N#Cc1ccc2scc(-c3ccc(CNCCCCCCNc4ccnc5ccccc45)cc3)c2c1 | 75 | 36 | 5.48 | Dose-dependent effect | Dose-dependent effect | 3.85 | 43 | – | – | –
CC(=O)O[C@H]1C[C@H]2[C@@H]([C@H](OC(C)=O)C[C@@H]3C[C@H](NCCCCCCNc4ccnc5cc(Cl)ccc45)CC[C@@]32C)[C@@H]2CC[C@H]([C@H](C)CCCNCCCCCCNc3ccnc4cc(Cl)ccc34)[C@@]12C | 90 | 70 | 4.91 | Dose-dependent effect | Dose-dependent effect | – | 84 | – | 20 | 36
CC(=O)O[C@H]1C[C@H]2[C@@H]([C@H](OC(C)=O)C[C@@H]3C[C@H](N)CC[C@@]32C)[C@@H]2CC[C@H]([C@H](C)CCCNCCCC(=O)Nc3ccnc4cc(Cl)ccc34)[C@@]12C | 37 | – | – | – | – | – | – | – | – | –
CN(CCCNc1ccnc2cc(Cl)ccc12)CC12CC3CC(CC(C3)C1)C2 | 71 | 51 | 5.06 | Dose-dependent effect | Dose-dependent effect | 3.24 | 56 | – | 39 | 46
N#Cc1ccc(-c2ccc(-c3ccc(CNCCCCCCNc4ccnc5ccccc45)cc3)s2)cc1 | 70 to 80 | 22 | 5.47 | Dose-dependent effect | Dose-dependent effect | – | 48 | 3.08 | – | –
CC(CCN(C)CC12CC3CC(CC(C3)C1)C2)Nc1ccnc2ccccc12 (stereo unspecified) | 51 | 47 | 5.28 | Dose-dependent effect | Dose-dependent effect | – | 46 | – | – | –
N#Cc1ccc(-c2ccc(-c3cccc(CNCCCCCCNc4ccnc5ccccc45)c3)s2)cc1 | 68 | 46 | 5.06 | Dose-dependent effect | Dose-dependent effect | – | 71 | 3.08 | – | –
CN(CCCCNc1ccnc2ccccc12)Cc1ccc(-c2csc3ccc(F)cc23)cc1 | 46 | 44 | – | – | Dose-dependent effect | 3.98 | 55 | – | – | –

Compound | inhibition [1] [%] | Activity [2] [%] | pIC50 [3] | inhibition [4] | inhibition [5] | chromatographic logD [6] | Activity [7] [%] | chromatographic logD [8] | Activity [9] [%] | Activity [10] [%]
C#Cc1ccc(-c2ccc(-c3ccc(CNCCCCCCCCNc4ccnc5ccccc45)cc3)s2)cc1 | 53 | – | – | – | – | – | – | – | – | –
N#Cc1ccc(-c2ccc(-c3ccc(CNCCCCCCNc4ccnc5cc(Cl)ccc45)cc3)s2)cc1 | 30 | – | – | – | – | – | – | – | – | –
CC(=O)O[C@H]1C[C@H]2[C@@H]([C@H](OC(C)=O)C[C@@H]3C[C@H](N)CC[C@@]32C)[C@@H]2CC[C@H]([C@H](C)CCCN(C)CCCCNc3ccnc4ccccc34)[C@@]12C | 52 | 70 | 5.82 | Dose-dependent effect | Dose-dependent effect | – | 69 | 2.11 | – | –
CC(CCNc1ccnc2ccccc12)NCCC12CC3CC(CC(C3)C1)C2 (stereo unspecified) | – | 23 | – | – | Dose-dependent effect | – | 24 | – | – | –
CC(CCNCCC12CC3CC(CC(C3)C1)C2)Nc1c(F)cnc2cc(Cl)ccc12 (stereo unspecified) | 2 | 30 | – | – | Dose-dependent effect | 4.33 | 29 | – | – | –
CC(CCCN(C)Cc1ccc(-c2csc3ccc(F)cc23)cc1)Nc1ccnc2ccccc12 (stereo unspecified) | 48 | – | – | – | – | – | – | – | – | –
CC(CCNc1ccnc2cc(Cl)ccc12)NCC12CC3CC(CC(C3)C1)C2 (stereo unspecified) | 65 | 29 | 5.57 | Dose-dependent effect | Dose-dependent effect | 3.4 | 30 | – | – | –
CC(=O)O[C@H]1C[C@H]2[C@@H]([C@H](OC(C)=O)C[C@@H]3C[C@H](N)CC[C@@]32C)[C@@H]2CC[C@H]([C@H](C)CCCNCCCC(C)Nc3ccnc4ccccc34)[C@@]12C (mixture of isomers) | 71 | 67 | 5.57 | Dose-dependent effect | Dose-dependent effect | – | 69 | 2.28 | 22 | 38
C#Cc1ccc(-c2ccc(-c3ccc(CNCCNc4ccnc5cc(Cl)ccc45)cc3)s2)cc1 | 19 | – | – | – | – | – | – | – | – | –
Fc1ccc2scc(-c3ccc(CNCCCCCCNc4ccnc5ccccc45)cc3)c2c1 | 56 | – | – | – | – | – | – | – | – | –
CC(CCCNCc1ccc(-c2csc3ccc(F)cc23)cc1)Nc1ccnc2ccccc12 (stereo unspecified) | 69 | 62 | 5.06 | Dose-dependent effect | Dose-dependent effect | 3.98 | 62 | – | – | –
Fc1ccc2scc(-c3ccc(CNCCCCNc4ccnc5ccccc45)cc3)c2c1 | 34 | – | – | – | – | – | – | – | – | –
CC(CCNCCC12CC3CC(CC(C3)C1)C2)Nc1ccnc2ccccc12 (stereo unspecified) | 42 | – | – | – | – | – | – | – | – | –
CC(CCNCCC12CC3CC(CC(C3)C1)C2)Nc1c(F)cnc2ccccc12 (stereo unspecified) | – | 30 | – | – | Dose-dependent effect | 4.13 | 32 | – | – | –
CN(CCCNc1ccnc2ccccc12)CCC12CC3CC(CC(C3)C1)C2 | 31 | – | – | – | – | – | – | – | – | –
CC(CCNCC12CC3CC(CC(C3)C1)C2)Nc1c(F)cnc2cc(Cl)ccc12 (stereo unspecified) | 15 | 31 | – | – | Dose-dependent effect | 3.24 | 35 | – | – | –
CC(CCNCC12CC3CC(CC(C3)C1)C2)Nc1c(F)cnc2ccccc12 (stereo unspecified) | – | 24 | – | – | Dose-dependent effect | 3.09 | 23 | – | – | –
CC(CCCNCc1ccc(-c2csc3ccc(C#N)cc23)cc1)Nc1ccnc2ccccc12 (stereo unspecified) | 61 | 34 | 4.99 | Dose-dependent effect | Dose-dependent effect | 3.67 | 53 | – | – | –
